Laboratory results reported in ChEMBL document CHEMBL1139834, “Synthesis and structure-activity relationships of new benzodioxinic lactones as potential anticancer drugs” (J Med Chem, 2007).
The source made the active and inactive calls. The calls are words filed in the database; no cut-off is given here.

Key:
HT-29 = assay: Cytotoxicity against human HT29 cell line; format: cell-based
Method in brief: (§1)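 Cells grown at 37 °C under 5% CO2 in medium with 2 mM L-glutamine, penicillin, streptomycin and 20% heat-inactivated horse serum. Drug in DMSO (0.5% final) added to exponentially growing cells seeded at 0.8 × 10^5 cells/mL. Coulter counting in quadruplicate at 48 h (L1210) or 96 h (HT-29). IC50 from probit of % growth inhibition versus log dose; four independent runs in triplicate.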

L1210 [1] = assay: Cytotoxicity against mouse L1210 cell line; format: cell-based; design: Activity: concentration or dose not given beside the values; settings: for IC50: Mus musculus, L1210; for Activity: mouse, l1210; method in brief: as §1
L1210 [2] = assay: Cell cycle arrest in mouse L1210 cell line by accumulation at G2 phase at 1 uM after 24 hrs; format: functional
Method in brief: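 L1210 cells grown in RPMI 1640 with 2 mM L-glutamine, penicillin, streptomycin and 20% heat-inactivated horse serum at 37 °C, 5% CO2, then drug-exposed (methods 21 h; footnote 24 h). Ethanol (70%) fixed, then washed. Stained 30 min at room temperature in PBS with […] RNase and propidium iodide. Flow cytometry gives % cells in each cycle phase.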

Homo sapiens = organism: Homo sapiens; assay: Inhibition of topoisomerase 2 assessed by DNA cleavage complex formation assay
Method in brief: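 Cleavage complex formed on pYRG plasmid DNA by human topoisomerase II purified from placenta. Linear DNA product quantified by densitometry relative to ellipticine.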

[3] = Effect on DNA sequence recognition assessed by DNase I footprinting assay; format: functional
L1210 [4] = assay: Cell cycle arrest in mouse L1210 cell line by accumulation at G2/M phase at 5 uM after 24 hrs; format: functional
Method in brief: (§2)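 L1210 cells in RPMI 1640 with 2 mM L-glutamine, penicillin, streptomycin and 20% heat-inactivated horse serum, 5% CO2, 37 °C, exposed to several drug concentrations. Cells fixed in 70% ethanol, washed, stained 30 min at room temperature with propidium iodide plus RNAse in PBS, then flow cytometry. Read-out is percentage of cells in each cycle phase after 24 h exposure.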

L1210 [5] = assay: Cell cycle arrest in mouse L1210 cell line by accumulation at 8N phase at 5 uM after 24 hrs; format: functional; method in brief: as §2
L1210 [6] = assay: Cell cycle arrest in mouse L1210 cell line by accumulation at 8N phase at 20 uM after 24 hrs; format: functional; method in brief: as §2
L1210 [7] = assay: Cell cycle arrest in mouse L1210 cell line by accumulation at G2/M phase at 1 uM after 24 hrs; format: functional; method in brief: as §2

Q: For Cc1c2c(c(C)c3cnccc13)Oc1ccccc1O2, which IC50 (HT-29) is on record?
A: The IC50 was 22.1 µM.

Q: And the IC50 (L1210 [1])?
A: The IC50 was 1.2 µM.

Q: With CCCCCCCCc1c2c(c(C)c3c1C(=O)OC3)Oc1ccccc1O2 as the compound, how does the IC50 (HT-29) read?
A: Its IC50 is over 10 µM.

Q: What about the IC50 (L1210 [1]) of the same compound?
A: Its IC50 is over 10 µM.

Q: With Cc1c2ccncc2c(C)c2c1[nH]c1ccccc12 [ELLIPTECINE] as the compound, how does the IC50 (HT-29) read?
A: Its IC50 is 14.9 µM.

Q: And the Activity (L1210 [2])?
A: Its Activity is 50%.

Q: What about the IC50 (L1210 [1]) of the same compound?
A: The IC50 was 0.19 µM.

Q: With CCCCCc1c2c(c(C)c3c1C(=O)OC3)Oc1ccccc1O2 as the compound, how does the IC50 (HT-29) read?
A: Its IC50 is 0.12 µM.

Q: And the Activity (Homo sapiens)?
A: The Activity was “inactive”.

Q: What about the Activity [3] of the same compound?
A: Its Activity is “inactive”.

Q: And the Activity (L1210 [4])?
A: Its Activity is 80%.

Q: What about the IC50 (L1210 [1]) of the same compound?
A: The IC50 was 1.8 µM.

Q: And the Activity (L1210 [5])?
A: The Activity was 80%.

Q: Which IC50 (HT-29) does the source give for CCCCCCCCc1c2c(c(C)c3c1Oc1ccccc1O3)C(=O)OC2 here?
A: The IC50 was over 10 µM.

Q: And the IC50 (L1210 [1])?
A: The IC50 was over 10 µM.

Q: With Cc1c2c(c(CCCCC#N)c3c1Oc1ccccc1O3)C(=O)OC2 as the compound, how does the IC50 (HT-29) read?
A: The IC50 was 24.1 µM.

Q: And the IC50 (L1210 [1])?
A: Its IC50 is 77 µM.

Q: For CCCCCCCc1c2c(c(C)c3c1C(=O)OC3)Oc1ccccc1O2, which IC50 (HT-29) is on record?
A: Its IC50 is 1.9 µM.

Q: What about the Activity (L1210 [6]) of the same compound?
A: The Activity was 70%.

Q: What about the IC50 (L1210 [1]) of the same compound?
A: The IC50 was 3.9 µM.

Q: With Cc1c2c(c(CCCCCC#N)c3c1Oc1ccccc1O3)C(=O)OC2 as the compound, how does the IC50 (HT-29) read?
A: The IC50 was 0.12 µM.

Q: And the Activity (Homo sapiens)?
A: The Activity was “inactive”.

Q: What about the IC50 (L1210 [1]) of the same compound?
A: The IC50 was 0.54 µM.

Q: And the Activity (L1210 [5])?
A: Its Activity is 88%.

Q: For Cc1c2c(c(C)c3c1Oc1ccccc1O3)C(=O)OC2, which IC50 (HT-29) is on record?
A: The IC50 was over 100 µM.

Q: And the IC50 (L1210 [1])?
A: Its IC50 is over 100 µM.

Q: For CCCc1c2c(c(C)c3c1Oc1ccccc1O3)C(=O)OC2, which IC50 (HT-29) is on record?
A: The IC50 was over 10 µM.

Q: And the IC50 (L1210 [1])?
A: Its IC50 is over 10 µM.

Q: And the Activity (L1210 [1])?
A: Its Activity is 115%.

Q: For Cc1c2c(c(CC(C)CC(C)(C)C)c3c1C(=O)OC3)Oc1ccccc1O2 (stereo not drawn), which IC50 (HT-29) is on record?
A: Its IC50 is over 10 µM.

Q: What about the IC50 (L1210 [1]) of the same compound?
A: Its IC50 is over 10 µM.

Q: What about the Activity (L1210 [1]) of the same compound?
A: The Activity was 70%.

Q: What does the source list for COc1cccc2c1C(=O)c1c(O)c3c(c(O)c1C2=O)C[C@@](O)(C(=O)CO)C[C@@H]3O[C@H]1C[C@H](N)[C@H](O)[C@H](C)O1 [DOXORUBICIN]?
A: IC50 (HT-29): 0.48 µM; Activity (L1210 [7]): 86%; IC50 (L1210 [1]): 0.029 µM

Q: Which results are given for Cc1c2c(c(CCCCC(=O)O)c3c1Oc1ccccc1O3)C(=O)OC2?
A: IC50 (HT-29): > 10 µM; IC50 (L1210 [1]): 89 µM

Q: With CCCCCc1c2c(c(C)c3c1C(=O)OC3)Oc1ccc(OC)cc1O2 as the compound, how does the IC50 (HT-29) read?
A: The IC50 was over 10 µM.

Q: And the IC50 (L1210 [1])?
A: The IC50 was over 10 µM.

Q: And the Activity (L1210 [1])?
A: The Activity was 78%.

Q: With CCc1c2c(c(C)c3c1C(=O)OC3)Oc1ccccc1O2 as the compound, how does the IC50 (HT-29) read?
A: The IC50 was over 10 µM.

Q: What about the IC50 (L1210 [1]) of the same compound?
A: The IC50 was over 10 µM.

Q: For CCCCCCc1c2c(c(C)c3c1C(=O)SC3)Oc1ccccc1O2, which IC50 (HT-29) is on record?
A: Its IC50 is 34.5 µM.

Q: And the IC50 (L1210 [1])?
A: The IC50 was 19 µM.

Q: For Cc1c2c(c(CCCCCN)c3c1Oc1ccccc1O3)C(=O)OC2, which IC50 (HT-29) is on record?
A: Its IC50 is 5.7 µM.

Q: And the IC50 (L1210 [1])?
A: The IC50 was 12.8 µM.

Q: What does the source list for CCCCCCCc1c2c(c(C)c3c1Oc1ccccc1O3)C(=O)OC2?
A: IC50 (HT-29): 21.8 µM; IC50 (L1210 [1]): > 10 µM

Q: Which results are given for CC1OC(=O)C2=C1Oc1ccccc1O2 (stereo not drawn)?
A: IC50 (HT-29): > 10 µM; IC50 (L1210 [1]): > 10 µM

Q: With CCCCCCc1c2c(c(C)c3c1C(=O)OC3)Oc1ccccc1O2 as the compound, how does the IC50 (HT-29) read?
A: Its IC50 is 0.38 µM.

Q: What about the Activity (L1210 [4]) of the same compound?
A: Its Activity is 86%.

Q: And the IC50 (L1210 [1])?
A: The IC50 was 2 µM.

Q: And the Activity (L1210 [5])?
A: Its Activity is 86%.

Q: Which IC50 (HT-29) does the source give for Cc1c2c(c(CC(C)CC(C)(C)C)c3c1Oc1ccccc1O3)C(=O)OC2 (stereo not drawn) here?
A: The IC50 was over 10 µM.

Q: What about the IC50 (L1210 [1]) of the same compound?
A: Its IC50 is 13.5 µM.

Q: Which IC50 (HT-29) does the source give for CCc1c2c(c(C)c3c1Oc1ccccc1O3)C(=O)OC2 here?
A: Its IC50 is over 10 µM.

Q: What about the IC50 (L1210 [1]) of the same compound?
A: Its IC50 is over 10 µM.

Q: For Cc1c2c(c(CCCCCC#N)c3c1C(=O)OC3)Oc1ccccc1O2, which IC50 (HT-29) is on record?
A: The IC50 was over 10 µM.

Q: What about the IC50 (L1210 [1]) of the same compound?
A: The IC50 was over 10 µM.

Q: With CCCc1c2c(c(C)c3c1C(=O)OC3)Oc1ccccc1O2 as the compound, how does the IC50 (HT-29) read?
A: Its IC50 is over 10 µM.

Q: And the IC50 (L1210 [1])?
A: Its IC50 is over 10 µM.

Q: And the Activity (L1210 [1])?
A: Its Activity is 111%.

Q: With CCCCc1c2c(c(C)c3c1Oc1ccccc1O3)C(=O)OC2 as the compound, how does the IC50 (HT-29) read?
A: The IC50 was 17.7 µM.

Q: What about the IC50 (L1210 [1]) of the same compound?
A: Its IC50 is over 100 µM.

Q: For CCCCCCc1c2c(c(CCCCCC)c3c1Oc1ccccc1O3)C(=O)OC2, which IC50 (HT-29) is on record?
A: The IC50 was over 10 µM.

Q: And the IC50 (L1210 [1])?
A: The IC50 was over 10 µM.

Q: For CCCCCc1c2c(c(C)c3c1Oc1cc(OC)ccc1O3)C(=O)OC2, which IC50 (HT-29) is on record?
A: The IC50 was over 10 µM.

Q: What about the IC50 (L1210 [1]) of the same compound?
A: Its IC50 is over 10 µM.

Q: What about the Activity (L1210 [1]) of the same compound?
A: The Activity was 70%.

Q: Which IC50 (HT-29) does the source give for CCCCCc1c2c(c(C)c3c1Oc1ccccc1O3)C(=O)OC2 here?
A: Its IC50 is 9.2 µM.

Q: And the Activity (L1210 [4])?
A: Its Activity is 35%.

Q: What about the IC50 (L1210 [1]) of the same compound?
A: The IC50 was 7.2 µM.

Q: What about the Activity (L1210 [5]) of the same compound?
A: The Activity was 35%.

Q: Which results are given for Cc1c2c(c(CCCCCC(=O)O)c3c1Oc1ccccc1O3)C(=O)OC2?
A: IC50 (HT-29): > 10 µM; IC50 (L1210 [1]): > 10 µM

Q: Which results are given for CCCCCCc1c2c(c(C)c3c1Oc1ccccc1O3)C(=O)OC2?
A: IC50 (HT-29): 18.2 µM; IC50 (L1210 [1]): > 10 µM; Activity (L1210 [1]): 118.3%

Q: For CNCCCCc1c2c(c(C)c3c1C(=O)OC3)Oc1ccccc1O2, which IC50 (HT-29) is on record?
A: The IC50 was 0.54 µM.

Q: What about the Activity (L1210 [4]) of the same compound?
A: The Activity was 86%.

Q: And the IC50 (L1210 [1])?
A: Its IC50 is 2.4 µM.

Q: What about the Activity (L1210 [5]) of the same compound?
A: The Activity was 86%.
